Measurements as given in ChEMBL document CHEMBL1155435, “Design, synthesis and evaluation of constrained tetrahydroimidazopyrimidine derivatives as antagonists of corticotropin-releasing factor type 1 receptor (CRF1R)” (Bioorg Med Chem Lett, 2010).
The source made the active and inactive calls. No cut-off for these calls is given here.

Molecular target: T1, Corticotropin-releasing factor receptor 1 (Homo sapiens, UniProt P34998)
T1 sequence (P34998 whole entry): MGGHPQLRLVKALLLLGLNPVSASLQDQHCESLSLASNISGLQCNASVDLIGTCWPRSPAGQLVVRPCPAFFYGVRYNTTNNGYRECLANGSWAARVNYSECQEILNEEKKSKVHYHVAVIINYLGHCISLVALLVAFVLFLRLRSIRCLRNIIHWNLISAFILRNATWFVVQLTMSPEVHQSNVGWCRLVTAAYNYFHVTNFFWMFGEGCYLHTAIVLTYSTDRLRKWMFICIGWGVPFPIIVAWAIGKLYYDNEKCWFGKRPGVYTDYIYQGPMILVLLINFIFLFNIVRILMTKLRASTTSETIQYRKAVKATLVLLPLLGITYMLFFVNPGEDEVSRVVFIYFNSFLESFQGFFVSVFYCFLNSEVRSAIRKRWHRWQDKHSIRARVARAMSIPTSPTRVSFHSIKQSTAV
Test: Displacement of [125I]Tyr-o-CRF from human CRFR1 expressed in human IMR32 cells
Type: cell-based, IMR-32
Conditions: not given
Procedure, shortened: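 Radioligand displacement of [125I]-Tyr-o-CRF from human CRF1 receptor expressed endogenously on intact IMR-32 human neuroblastoma cells. The protocol follows an earlier report.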

| Ki | Compound |
| --- | --- |
| 48 nM | C=CCN(CCC)Cc1c(C(F)(F)F)nc2n1CCCN2c1c(C)cc(C)cc1C |
| 2300 nM | CCCN(CC1CC1)C(=O)c1c(CC)nc2n1CCCN2c1c(C)cc(C)cc1C |
| 21 nM | CCCN(Cc1c(C(F)(F)F)nc2n1CCCN2c1c(C)cc(C)cc1C)CC1CCC1 |
| > 5000 nM | CCCN(CC1CC1)C(=O)c1c(C)nc2n1CCC(=O)N2c1c(C)cc(C)cc1C |
| 1700 nM | CCCN(CCc1ccccc1)C(=O)c1c(C)nc2n1CCCN2c1c(C)cc(C)cc1C |
| > 5000 nM | CCCN(CC1CC1)C(=O)c1c(C)nc2n1CCCN2c1c(C)cc(C)cc1C |
| 1510 nM | Cc1cc(C)c(N2CCCn3c2nc(C(F)(F)F)c3CN2CCOCC2)c(C)c1 |
| 3300 nM | CCCN(CC1CCC1)C(=O)c1c(C)nc2n1CCCN2c1c(C)cc(C)cc1C |
| > 5000 nM | Cc1cc(C)c(N2CCCn3c2nc(C(F)(F)F)c3CN2CCCN(C)CC2)c(C)c1 |
| 27 nM | Cc1cc(C)c(N2CCCn3c2nc(C(F)(F)F)c3CN(CC2CCC2)CC(F)(F)F)c(C)c1 |
| > 5000 nM | C=CCN(CCC)C(=O)c1c(C)nc2n1CCCN2c1c(C)cc(C)cc1C |
| > 5000 nM | CCCCN(CC)C(=O)c1c(CC)nc2n1CCC(=O)N2c1c(C)cc(C)cc1C |
| 1200 nM | CCCN(CC1CC1)C(=O)c1c(C(F)(F)F)nc2n1CCCN2c1c(C)cc(C)cc1C |
| 38 nM | Cc1cc(C)c(N2CCCn3c2nc(C(F)(F)F)c3CN(CCc2ccccc2)CC(F)(F)F)c(C)c1 |
| 19 nM | C=CCN(CC=C)C(=O)c1c(C(F)(F)F)nc2n1CCCN2c1c(C)cc(C)cc1C |
| 441 nM | Cc1cc(C)c(N2CCCn3c2nc(C(F)(F)F)c3CN2CCSCC2)c(C)c1 |
| > 5000 nM | C=CCN(CC=C)C(=O)c1c(C)nc2n1CCC(=O)N2c1c(C)cc(C)cc1C |

| Ki | Compound |
| --- | --- |
| > 5000 nM | Cc1cc(C)c(N2C(=O)CCn3c2nc(C)c3C(=O)N2CCN(c3ccccc3F)CC2)c(C)c1 |
| 3400 nM | Cc1cc(C)c(N2CCCn3c2nc(C)c3C(=O)N(CC2CC2)CC2CC2)c(C)c1 |
| 14 nM | Cc1cc(C)c(N2CCCn3c2nc(C(F)(F)F)c3CN(CC2CC2)CC(F)(F)C(F)(F)F)c(C)c1 |
| > 5000 nM | C=CCN(CC=C)C(=O)c1c(CC)nc2n1CCC(=O)N2c1c(C)cc(C)cc1C |
| 67 nM | CCCN(CCc1ccccc1)Cc1c(C(F)(F)F)nc2n1CCCN2c1c(C)cc(C)cc1C |
| > 5000 nM | CCCN(CCC)C(=O)c1c(C)nc2n1CCC(=O)N2c1c(C)cc(C)cc1C |
| 364 nM | Cc1cc(C)c(N2CCCn3c2nc(C(F)(F)F)c3CN2CC=CCC2)c(C)c1 |
| > 5000 nM | CCCN(CC1CC1)C(=O)c1c(CC)nc2n1CCC(=O)N2c1c(C)cc(C)cc1C |
| > 5000 nM | CCc1nc2n(c1C(=O)N(CC)Cc1ccccc1)CCC(=O)N2c1c(C)cc(C)cc1C |
| > 5000 nM | CCCN(CCC)C(=O)c1c(CC)nc2n1CCC(=O)N2c1c(C)cc(C)cc1C |
| > 5000 nM | CCCN(Cc1ccccc1)C(=O)c1c(C)nc2n1CCCN2c1c(C)cc(C)cc1C |
| 32 nM | CCCN(Cc1c(C(F)(F)F)nc2n1CCCN2c1c(C)cc(C)cc1C)CC1CC1 |
| 8 nM | Cc1cc(C)c(N2CCCn3c2nc(C(F)(F)F)c3CN(CC2CC2)CC(F)(F)F)c(C)c1 |
| > 5000 nM | Cc1cc(C)c(N2C(=O)CCn3c2nc(C)c3C(=O)N2CCOCC2)c(C)c1 |
| 31 nM | CCN(Cc1c(C(F)(F)F)nc2n1CCCN2c1c(C)cc(C)cc1C)CC1CC1 |
| 63 nM | CCCN(CCC(F)(F)F)Cc1c(C(F)(F)F)nc2n1CCCN2c1c(C)cc(C)cc1C |
| 245 nM | Cc1cc(C)c(N2CCCn3c2nc(C(F)(F)F)c3CN2CCCCC2)c(C)c1 |

System: Mus musculus
Test: Anxiolytic activity in ip dosed mouse assessed as decrease reduction of stretched attenuated postures by canopy test
Type: functional
Conditions: not given
Procedure, shortened: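 Mouse canopy test for anxiety-like behaviour. Compound was given ip in cremophor/DMSO/water (1:1:8) at several doses. The read-out was the total count of stretched attend postures. The protocol follows an earlier report.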

| Compound | Activity |
| --- | --- |
| CCCN(Cc1c(C(F)(F)F)nc2n1CCCN2c1c(C)cc(C)cc1C)CC1CC1 | Active |

System: not listed separately
Test: Drug level in mouse brain at 32 mg/kg, ip after 30 mins
Type: ADME, organism-based
Set-up: dose 32 mg/kg, route intraperitoneal
Conditions: read-out: Drug uptake
Procedure, shortened: (§1)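 Mice were dosed ip at 32 mg/kg in cremophor/DMSO/water (1:1:8). Brain and plasma were sampled at 30 min and 1 h after dosing. Brain level is given as ng compound per g brain, alongside the brain/plasma concentration ratio.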

| concentration at 0.5 h | Compound |
| --- | --- |
| 352 ng/g | CCCN(Cc1c(C(F)(F)F)nc2n1CCCN2c1c(C)cc(C)cc1C)CC1CC1 |

System: not listed separately
Test: Ratio of drug level in mouse brain to plasma at 32 mg/kg, ip after 30 mins
Type: ADME, organism-based
Set-up: dose 32 mg/kg, route intraperitoneal
Conditions: not given
Procedure, shortened: as §1

| Kp at 0.5 h | Compound |
| --- | --- |
| 1.2 | CCCN(Cc1c(C(F)(F)F)nc2n1CCCN2c1c(C)cc(C)cc1C)CC1CC1 |

System: not listed separately
Test: Drug level in mouse brain at 32 mg/kg, ip after 1 hr
Type: ADME, organism-based
Set-up: dose 32 mg/kg, route intraperitoneal
Conditions: read-out: Drug uptake
Procedure, shortened: as §1

| concentration at 1 h | Compound |
| --- | --- |
| 217 ng/g | CCCN(Cc1c(C(F)(F)F)nc2n1CCCN2c1c(C)cc(C)cc1C)CC1CC1 |

System: not listed separately
Test: Ratio of drug level in mouse brain to plasma at 32 mg/kg, ip after 1 hr
Type: ADME, organism-based
Set-up: dose 32 mg/kg, route intraperitoneal
Conditions: not given
Procedure, shortened: as §1

| Kp at 1 h | Compound |
| --- | --- |
| 1 | CCCN(Cc1c(C(F)(F)F)nc2n1CCCN2c1c(C)cc(C)cc1C)CC1CC1 |
